Measured values pooled from the literature.
Target: Serine/threonine-protein kinase Nek6 (NEK6, Homo sapiens, UniProt Q9HC98)
Read-out: enzyme activity
Mode: inhibitor

For `CCCOc1ccc(OC)c(F)c1C(=O)c1ccc(C(=O)N[C@@H]2CNC[C@H]2NC(=O)c2ccc3[nH]ncc3c2)cc1`, the remaining activity was 96% (10 µM).
`Cc1sc(C(=O)NC2COC2)cc1-n1cc(NC(=O)Nc2c(F)cccc2Cl)cn1` gave a remaining activity of 92.7% (10 µM).
With `CC(C)(C)C(=O)c1sc(NC2CCCCC2)nc1N` the remaining activity was 100% (10 µM).
The remaining activity of `COc1cc(Nc2cnc(C#N)c(O[C@H](C)CN(C)C)n2)ncc1-c1cnn(C)c1` is reported as 97% (radiometric; 1 µM).
`FC(F)c1nc2ccccc2n1-c1nc(N2CCOCC2)nc(N2CCOCC2)n1` has a remaining activity of 83% (10 µM).
For `COc1cc(Cl)c(C(=O)N[C@@H](CN[C@H]2CC[C@@H](N)CC2)Cc2ccc(C#N)cc2)cc1-c1ccc(CN[C@H](C)c2ccc(C)cc2)o1`, the remaining activity was 111% (1 µM).
`Cc1[nH]c(/C=C2\C(=O)Nc3ccc(F)cc32)c(C)c1C(=O)N[C@H]1CCN(C(=O)N(C)C)C1` gave a remaining activity of 131% (0.1 µM).
`CC(C)(O)[C@H]1CC[C@H](Nc2ccc3ncc(-c4cccc(C(F)(F)F)c4)n3n2)CC1` gave a remaining activity of 99.7% (1 µM).
`CCN(CC)CCNC(=O)c1c(C)[nH]c(/C=C2\C(=O)Nc3ccc(F)cc32)c1C` gave a remaining activity of 103% (1 µM).
`Cc1cnc(NC2CCOCC2)nc1-n1cnc(C(=O)NC(CN)c2cc(F)cc(Cl)c2)c1` (stereo not drawn) gave a remaining activity of 55% (radiometric; 1 µM).
With `CC(C)(C)c1nc(-c2cccc(NS(=O)(=O)c3c(F)cccc3F)c2F)c(-c2ccnc(N)n2)s1` the remaining activity was 99% (radiometric; 1 µM).
`CCN(CC)c1ccc(C2=NNC(=O)CC2C)cc1[N+](=O)[O-]` (stereo not drawn) has a remaining activity of 93% (10 µM).
